Results from ChEMBL document CHEMBL1152439, “Calcitriol derivatives with two different side chains at C-20. V. Potent inhibitors of mammary carcinogenesis and inducers of leukemia differentiation” (J Med Chem, 2009).
Active and inactive are the calls of the source. No cut-off for these calls is given here.

System: not listed separately
Experiment: Antiproliferative activity against human MCF10CA1a after 3 days by [3H]thymidine uptake assay
Assay type: functional
Settings: not given

SMILES	IC50 [nM]
[2H]C([2H])([2H])C(O)(CCC[C@H](C/C=C\C(O)(C(F)(F)F)C(F)(F)F)[C@H]1CC[C@H]2/C(=C/C=C3/C[C@@H](O)C[C@H](O)C3=C)CCC[C@]12C)C([2H])([2H])[2H]	0.56
[2H]C([2H])([2H])C(O)(CCC[C@H](C/C=C\C(O)(C(F)(F)F)C(F)(F)F)[C@H]1CC[C@H]2/C(=C/C=C3C[C@@H](O)C[C@H](O)C3)CCC[C@]12C)C([2H])([2H])[2H]	0.43
[2H]C([2H])([2H])C(O)(CCC[C@@H](C/C=C\C(O)(C(F)(F)F)C(F)(F)F)[C@H]1CC[C@H]2/C(=C/C=C3/C[C@@H](O)C[C@H](F)C3=C)CCC[C@]12C)C([2H])([2H])[2H]	> 10
[2H]C([2H])([2H])C(O)(CCC[C@H](CC#CC(O)(C(F)(F)F)C(F)(F)F)[C@H]1CC[C@H]2/C(=C/C=C3/C[C@@H](O)C[C@H](O)C3=C)CCC[C@]12C)C([2H])([2H])[2H]	0.053
[2H]C([2H])([2H])C(O)(CCC[C@@H](CC#CC(O)(C(F)(F)F)C(F)(F)F)[C@H]1CC[C@H]2/C(=C/C=C3/C[C@@H](O)C[C@H](O)C3=C)CCC[C@]12C)C([2H])([2H])[2H]	0.062
[2H]C([2H])([2H])C(O)(CCC[C@@H](C/C=C\C(O)(C(F)(F)F)C(F)(F)F)[C@H]1CC[C@H]2/C(=C/C=C3C[C@@H](O)C[C@H](O)C3)CCC[C@]12C)C([2H])([2H])[2H]	3.2
[2H]C([2H])([2H])C(O)(CCC[C@@H](C/C=C\C(O)(C(F)(F)F)C(F)(F)F)[C@H]1CC[C@H]2/C(=C/C=C3/C[C@@H](O)C[C@H](O)C3=C)CCC[C@]12C)C([2H])([2H])[2H]	1.6
[2H]C([2H])([2H])C(O)(CCC[C@@H](CC#CC(O)(C(F)(F)F)C(F)(F)F)[C@H]1CC[C@H]2/C(=C/C=C3C[C@@H](O)C[C@H](O)C3)CCC[C@]12C)C([2H])([2H])[2H]	0.12
[2H]C([2H])([2H])C(O)(CCC[C@H](CC#CC(O)(C(F)(F)F)C(F)(F)F)[C@H]1CC[C@H]2/C(=C/C=C3/C[C@@H](O)C[C@H](F)C3=C)CCC[C@]12C)C([2H])([2H])[2H]	1.6
[2H]C([2H])([2H])C(O)(CCC[C@H](CC#CC(O)(C(F)(F)F)C(F)(F)F)[C@H]1CC[C@H]2/C(=C/C=C3C[C@@H](O)C[C@H](O)C3)CCC[C@]12C)C([2H])([2H])[2H]	0.19
[2H]C([2H])([2H])C(O)(CCC[C@H](C/C=C\C(O)(C(F)(F)F)C(F)(F)F)[C@H]1CC[C@H]2/C(=C/C=C3/C[C@@H](O)C[C@H](F)C3=C)CCC[C@]12C)C([2H])([2H])[2H]	6.9
[2H]C([2H])([2H])C(O)(CCC[C@@H](CC#CC(O)(C(F)(F)F)C(F)(F)F)[C@H]1CC[C@H]2/C(=C/C=C3/C[C@@H](O)C[C@H](F)C3=C)CCC[C@]12C)C([2H])([2H])[2H]	0.56

System: NB-4
Experiment: Induction of cell differentiation in human NB4 cells assessed as induction of induction of cell surface marker CD14 expression at 1 nM after 48 hrs
Assay type: functional, cell-based
Settings: not given
Method in brief: (§1)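 NB4 human promyelocytic leukemia cells kept in log-phase suspension in RPMI 1640 with 10% […] iron-supplemented bovine calf serum, 37 °C, 5% CO₂. Exposed to compounds at 1 nM for 48 h; 1 × 10⁶ cells washed twice in PBS, then labelled with MY4-RD1 and Mo1-FITC antibodies to measure surface CD14 and CD11b expression.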

SMILES	Activity
C=C1/C(=C\C=C2/CCC[C@]3(C)[C@@H]([C@H](C)CCCC(C)(C)O)CC[C@@H]23)C[C@@H](O)C[C@@H]1O	Active

Same assay, conditions: tested as the 2H-labelled form

SMILES	Activity
C=C1/C(=C\C=C2/CCC[C@]3(C)[C@@H]([C@@H](C/C=C\C(O)(C(F)(F)F)C(F)(F)F)CCCC(C)(C)O)CC[C@@H]23)C[C@@H](O)C[C@@H]1F	Active
C=C1/C(=C\C=C2/CCC[C@]3(C)[C@@H]([C@H](CC#CC(O)(C(F)(F)F)C(F)(F)F)CCCC(C)(C)O)CC[C@@H]23)C[C@@H](O)C[C@@H]1O	Active
CC(C)(O)CCC[C@@H](C/C=C\C(O)(C(F)(F)F)C(F)(F)F)[C@H]1CC[C@H]2/C(=C/C=C3C[C@@H](O)C[C@H](O)C3)CCC[C@]12C	Active
CC(C)(O)CCC[C@H](CC#CC(O)(C(F)(F)F)C(F)(F)F)[C@H]1CC[C@H]2/C(=C/C=C3C[C@@H](O)C[C@H](O)C3)CCC[C@]12C	Active
C=C1/C(=C\C=C2/CCC[C@]3(C)[C@@H]([C@H](C/C=C\C(O)(C(F)(F)F)C(F)(F)F)CCCC(C)(C)O)CC[C@@H]23)C[C@@H](O)C[C@@H]1F	Active
CC(C)(O)CCC[C@H](C/C=C\C(O)(C(F)(F)F)C(F)(F)F)[C@H]1CC[C@H]2/C(=C/C=C3C[C@@H](O)C[C@H](O)C3)CCC[C@]12C	Active
C=C1/C(=C\C=C2/CCC[C@]3(C)[C@@H]([C@H](CC#CC(O)(C(F)(F)F)C(F)(F)F)CCCC(C)(C)O)CC[C@@H]23)C[C@@H](O)C[C@@H]1F	Active
C=C1/C(=C\C=C2/CCC[C@]3(C)[C@@H]([C@@H](CC#CC(O)(C(F)(F)F)C(F)(F)F)CCCC(C)(C)O)CC[C@@H]23)C[C@@H](O)C[C@@H]1O	Active
C=C1/C(=C\C=C2/CCC[C@]3(C)[C@@H]([C@@H](C/C=C\C(O)(C(F)(F)F)C(F)(F)F)CCCC(C)(C)O)CC[C@@H]23)C[C@@H](O)C[C@@H]1O	Active
CC(C)(O)CCC[C@@H](CC#CC(O)(C(F)(F)F)C(F)(F)F)[C@H]1CC[C@H]2/C(=C/C=C3C[C@@H](O)C[C@H](O)C3)CCC[C@]12C	Active
C=C1/C(=C\C=C2/CCC[C@]3(C)[C@@H]([C@H](C/C=C\C(O)(C(F)(F)F)C(F)(F)F)CCCC(C)(C)O)CC[C@@H]23)C[C@@H](O)C[C@@H]1O	Active
C=C1/C(=C\C=C2/CCC[C@]3(C)[C@@H]([C@@H](CC#CC(O)(C(F)(F)F)C(F)(F)F)CCCC(C)(C)O)CC[C@@H]23)C[C@@H](O)C[C@@H]1F	Active

System: NB-4
Experiment: Induction of cell differentiation in human NB4 cells assessed as induction of induction of cell surface marker CD11b expression at 1 nM after 48 hrs
Assay type: functional, cell-based
Settings: not given
Method in brief: as §1

SMILES	Activity
C=C1/C(=C\C=C2/CCC[C@]3(C)[C@@H]([C@H](C)CCCC(C)(C)O)CC[C@@H]23)C[C@@H](O)C[C@@H]1O	Active

Same assay, conditions: tested as the 2H-labelled form

SMILES	Activity
C=C1/C(=C\C=C2/CCC[C@]3(C)[C@@H]([C@@H](C/C=C\C(O)(C(F)(F)F)C(F)(F)F)CCCC(C)(C)O)CC[C@@H]23)C[C@@H](O)C[C@@H]1F	Active
C=C1/C(=C\C=C2/CCC[C@]3(C)[C@@H]([C@H](CC#CC(O)(C(F)(F)F)C(F)(F)F)CCCC(C)(C)O)CC[C@@H]23)C[C@@H](O)C[C@@H]1O	Active
CC(C)(O)CCC[C@@H](C/C=C\C(O)(C(F)(F)F)C(F)(F)F)[C@H]1CC[C@H]2/C(=C/C=C3C[C@@H](O)C[C@H](O)C3)CCC[C@]12C	Active
CC(C)(O)CCC[C@H](CC#CC(O)(C(F)(F)F)C(F)(F)F)[C@H]1CC[C@H]2/C(=C/C=C3C[C@@H](O)C[C@H](O)C3)CCC[C@]12C	Active
C=C1/C(=C\C=C2/CCC[C@]3(C)[C@@H]([C@H](C/C=C\C(O)(C(F)(F)F)C(F)(F)F)CCCC(C)(C)O)CC[C@@H]23)C[C@@H](O)C[C@@H]1F	Active
CC(C)(O)CCC[C@H](C/C=C\C(O)(C(F)(F)F)C(F)(F)F)[C@H]1CC[C@H]2/C(=C/C=C3C[C@@H](O)C[C@H](O)C3)CCC[C@]12C	Active
C=C1/C(=C\C=C2/CCC[C@]3(C)[C@@H]([C@H](CC#CC(O)(C(F)(F)F)C(F)(F)F)CCCC(C)(C)O)CC[C@@H]23)C[C@@H](O)C[C@@H]1F	Active
C=C1/C(=C\C=C2/CCC[C@]3(C)[C@@H]([C@@H](CC#CC(O)(C(F)(F)F)C(F)(F)F)CCCC(C)(C)O)CC[C@@H]23)C[C@@H](O)C[C@@H]1O	Active
C=C1/C(=C\C=C2/CCC[C@]3(C)[C@@H]([C@@H](C/C=C\C(O)(C(F)(F)F)C(F)(F)F)CCCC(C)(C)O)CC[C@@H]23)C[C@@H](O)C[C@@H]1O	Active
CC(C)(O)CCC[C@@H](CC#CC(O)(C(F)(F)F)C(F)(F)F)[C@H]1CC[C@H]2/C(=C/C=C3C[C@@H](O)C[C@H](O)C3)CCC[C@]12C	Active
C=C1/C(=C\C=C2/CCC[C@]3(C)[C@@H]([C@H](C/C=C\C(O)(C(F)(F)F)C(F)(F)F)CCCC(C)(C)O)CC[C@@H]23)C[C@@H](O)C[C@@H]1O	Active
C=C1/C(=C\C=C2/CCC[C@]3(C)[C@@H]([C@@H](CC#CC(O)(C(F)(F)F)C(F)(F)F)CCCC(C)(C)O)CC[C@@H]23)C[C@@H](O)C[C@@H]1F	Active
